Assay results taken from article PMC3049929 (Journal of medicinal chemistry, 2008).
Where two headings read alike, the source gives them in different places.

Tests used:
[1] = system: P. falciparum 3D7 (chloroquine-sensitive); conditions: strain 3D7, infected erythrocytes; previously published data ref 26, 27; cited from earlier work
[2] = system: P. falciparum K1 (chloroquine-resistant, pyrimethamine-resistant); conditions: strain K1, infected erythrocytes; previously published data ref 26, 27; cited from earlier work
[3] = target: T1, PfPFT (P. falciparum protein farnesyltransferase) (Plasmodium falciparum, UniProt Q5EI73+Q5EI74); assay: PfPFT [3H] scintillation proximity assay; format: biochemical; conditions: for inhibition at 0.05 µM: read-out: Inhibition of PfFTase (%) 50 nM; for Inhibition of PfFTase (%) 50 nM: 50 nM inhibitor concentration
[4] = target: T1, PfPFT (P. falciparum protein farnesyltransferase); conditions: 50 nM inhibitor concentration; previously published data ref 26, 27; cited from earlier work
[5] = incubation with liver microsomes; cited from earlier work
[6] = system: P. falciparum K1 (chloroquine-resistant, pyrimethamine-resistant); format: cell-based; conditions: Plasmodium falciparum, K1, Erythrocyte, 48 h, read-out: ED50 (nM) K1
Method in brief: (§1)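 Parasites cultured in type A+ human erythrocytes (2% hematocrit) in RPMI-1640 with 20% heat-inactivated type A+ human plasma, under 5% CO2/5% O2/90% N2. Test compound in DMSO added to culture at 0.5% parasitemia and 0.5% hematocrit. Incubated 37 °C for 48 h, then [8-3H]hypoxanthine (0.3 µCi) added for a further 24 h. Cells harvested to filter mats and counted by β-scintillation. Uninfected-erythrocyte background subtracted; DMSO-only wells taken as 100% growth. ED50 from linear regression of incorporation vs concentration.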

[7] = system: PfPFT (P. falciparum protein farnesyltransferase); assay: PfPFT [3H] scintillation proximity assay; format: biochemical; conditions: rat PFT IC50 / PfPFT IC50
rat PFT = rat PFT (Rattus norvegicus, UniProt Q02293+Q04631); assay: rat PFT [3H] scintillation proximity assay; format: biochemical
[8] = system: P. falciparum 3D7 (chloroquine-sensitive); format: cell-based; conditions: Plasmodium falciparum, 3D7, Erythrocyte, 48 h, read-out: ED50 (nM) 3D7
Method in brief: as §1

| SMILES | ED50 (nM) 3D7 [1] | ED50 (nM) K1 [2] | inhibition at 0.05 µM [3] | IC50 [6] | further results |
| --- | --- | --- | --- | --- | --- |
| Cc1ccccc1CN(CCN(Cc1cncn1C)c1ccc(C#N)cc1)S(=O)(=O)c1cn(C)cn1 [1b] | 93 nM | 150 nM |  |  |  |
| Cn1cnc(S(=O)(=O)N(CC(=O)N(Cc2cncn2C)c2ccc(C#N)cc2)CC2CCN(C(=O)OC(C)(C)C)CC2)c1 [4d, 2-[(N-tert-Butoxycarbonylpiperidin-4-ylmethyl)(1-methyl-1H-imidazole-4-sulfonyl)amino]-N-(4-cyanophenyl)-N-(3-methyl-3H-imidazol-4-ylmethyl)acetamide] |  |  | 0% |  |  |
| Cn1cnc(S(=O)(=O)N(CCC(=O)N(Cc2cncn2C)c2ccc(C#N)cc2)Cc2ccccc2)c1 [5a, 3-[Benzyl-(1-methyl-1H-imidazole-4-sulfonyl)amino]-N-(4-cyanophenyl)-N-(3-methyl-3H-imidazol-4-ylmethyl)propanamide] |  |  | 0% |  |  |
| Cn1cnc(S(=O)(=O)N(CCN(Cc2cncn2C)c2ccc(C#N)cc2)Cc2ccsc2)c1 [1c] | 150 nM | 240 nM |  |  | Inhibition of PfFTase (%) 50 nM [4]: 100% |
| Cn1cnc(S(=O)(=O)N(CC(=O)N(Cc2cncn2C)c2ccc(C#N)cc2)Cc2ccccc2)c1 [4a, 2-[Benzyl(1-methyl-1H-imidazole-4-sulfonyl)amino]-N-(4-cyanophenyl)-N-(3-methyl-3H-imidazol-4-ylmethyl)acetamide] |  |  | 0% |  |  |
| Cn1cnc(S(=O)(=O)N(CCN(Cc2cncn2C)c2ccc(C#N)cc2)CC2CCN(C(=O)OC(C)(C)C)CC2)c1 [1d] | 88 nM | 54 nM |  |  | metabolic stability [5]: limited |
| Cn1cnc(S(=O)(=O)N(CCN(Cc2cncn2C)c2ccc(C#N)cc2)CC2CCN(c3ncccn3)CC2)c1 [1e] | 130 nM | 85 nM |  |  |  |
| Cn1cnc(S(=O)(=O)N(CCN(Cc2cncn2C)c2ccc(C#N)cc2)Cc2ccccc2)c1 [1a] | 349 nM | 375 nM |  |  |  |
| Cn1cnc(S(=O)(=O)N(CC2CCN(C(=O)OC(C)(C)C)CC2)[C@H]2CC[C@H](N(Cc3cncn3C)c3ccc(C#N)cc3)CC2)c1 [11d, (±)-[N-(N-tert-Butoxycarbonylpiperidin-4-ylmethyl)-N-{trans-4-[(4-cyanophenyl)(3-methyl-3H-imidazol-4-ylmethyl)amino]cyclohexyl}]-1-methyl-1H-imidazole-4-sulfonamide] |  |  | 0% | 1200 nM | Inhibition of PfFTase (%) 50 nM [3]: no inhibitory activity |
| Cn1cnc(S(=O)(=O)N(CC2CCN(C(=O)OC(C)(C)C)CC2)[C@H]2CC[C@@H](N(Cc3cncn3C)c3ccc(C#N)cc3)CC2)c1 [10d, (±)-[N-(N-tert-Butoxycarbonylpiperidin-4-ylmethyl)-N-{cis-4-[(4-cyanophenyl)(3-methyl-3H-imidazol-4-ylmethyl)amino]cyclohexyl}]-1-methyl-1H-imidazole-4-sulfonamide] |  |  | 0% | 650 nM | Inhibition of PfFTase (%) 50 nM [3]: no inhibitory activity |
| Cn1cnc(S(=O)(=O)N(CC2CCN(C(=O)OC(C)(C)C)CC2)[C@H]2CCC[C@@H]2N(Cc2cncn2C)c2ccc(C#N)cc2)c1 (racemic) [7d, (±)-[N-(N-tert-Butoxycarbonylpiperidin-4-ylmethyl)-N-{trans-2-[(4-cyanophenyl)(3-methyl-3H-imidazol-4-ylmethyl)amino]cyclopentyl}]-1-methyl-1H-imidazole-4-sulfonamide] |  |  |  | 600 nM | Selectivity (ratio of rat to P. falciparum PFT IC50 values) [7]: >100 fold; IC50 (rat PFT): > 1000 nM |
| Cc1ccccc1CN(CC(C)(C)N(Cc1cncn1C)c1ccc(C#N)cc1)S(=O)(=O)c1cn(C)cn1 [3b, [N-(2-Methylbenzyl)-N-{(4-cyanophenyl)(3-methyl-3H-imidazol-4-ylmethyl)amino}-2,2-dimethylethyl]-1-methyl-1H-imidazole-4-sulfonamide] |  |  |  | 75 nM | IC50 [8]: 210 nM |
| Cn1cnc(S(=O)(=O)N(Cc2ccsc2)[C@H]2CCC[C@@H]2N(Cc2cncn2C)c2ccc(C#N)cc2)c1 (racemic) [7c, (±)-[N-(Thiophen-3-ylmethyl)-N-{trans-2-[(4-cyanophenyl)(3-methyl-3H-imidazol-4-ylmethyl)amino]cyclopentyl}]-1-methyl-1H-imidazole-4-sulfonamide] |  |  |  | 2700 nM | IC50 [8]: 2700 nM |
| Cn1cnc(S(=O)(=O)N(CC2CCN(C(=O)OC(C)(C)C)CC2)CC(C)(C)N(Cc2cncn2C)c2ccc(C#N)cc2)c1 [3d, [N-(N-tert-Butoxycarbonylpiperidin-4-ylmethyl)-N-{(4-cyanophenyl)(3-methyl-3H-imidazol-4-ylmethyl)amino}-2,2-dimethylethyl]-1-methyl-1H-imidazole-4-sulfonamide] |  |  |  | 250 nM | IC50 [8]: 400 nM |
| Cn1cnc(S(=O)(=O)N(CCC(=O)N(Cc2cncn2C)c2ccc(C#N)cc2)CC2CCN(C(=O)OC(C)(C)C)CC2)c1 [5d, 3-[(N-tert-Butoxycarbonylpiperidin-4-ylmethyl)(1-methyl-1H-imidazole-4-sulfonyl)amino]-N-(4-cyanophenyl)-N-(3-methyl-3H-imidazol-4-ylmethyl)propanamide] |  |  | 0% |  |  |
| Cn1cnc(S(=O)(=O)N(CC2CCN(C(=O)OC(C)(C)C)CC2)[C@@H]2CCC[C@@H]2N(Cc2cncn2C)c2ccc(C#N)cc2)c1 (racemic) [6d, (±)-[N-(N-tert-Butoxycarbonylpiperidin-4-ylmethyl)-N-{cis-2-[(4-cyanophenyl)(3-methyl-3H-imidazol-4-ylmethyl)amino]cyclopentyl}]-1-methyl-1H-imidazole-4-sulfonamide] |  |  |  |  | Selectivity (ratio of rat to P. falciparum PFT IC50 values) [7]: >2.9 fold; IC50 (rat PFT): > 1000 nM; IC50 [8]: 3000 nM |
